Compounds with a hit are over-represented: about 6.7% of the library has one in this group of screens.
PREPL inhibitor: PREPL enzyme inhibitors, primary screen, biochemical, fluorescence polarization; recombinant PREPL, fluorescence polarization activity-based probe; inhibition, % at 5.96 µM; 0.68% of 320,000 active; in the data active = inhibition above about 43%;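 note: 0% = enzyme with DMSO and 100% = wells lacking enzyme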
Target sequence (Q4J6C6 whole entry, looked up): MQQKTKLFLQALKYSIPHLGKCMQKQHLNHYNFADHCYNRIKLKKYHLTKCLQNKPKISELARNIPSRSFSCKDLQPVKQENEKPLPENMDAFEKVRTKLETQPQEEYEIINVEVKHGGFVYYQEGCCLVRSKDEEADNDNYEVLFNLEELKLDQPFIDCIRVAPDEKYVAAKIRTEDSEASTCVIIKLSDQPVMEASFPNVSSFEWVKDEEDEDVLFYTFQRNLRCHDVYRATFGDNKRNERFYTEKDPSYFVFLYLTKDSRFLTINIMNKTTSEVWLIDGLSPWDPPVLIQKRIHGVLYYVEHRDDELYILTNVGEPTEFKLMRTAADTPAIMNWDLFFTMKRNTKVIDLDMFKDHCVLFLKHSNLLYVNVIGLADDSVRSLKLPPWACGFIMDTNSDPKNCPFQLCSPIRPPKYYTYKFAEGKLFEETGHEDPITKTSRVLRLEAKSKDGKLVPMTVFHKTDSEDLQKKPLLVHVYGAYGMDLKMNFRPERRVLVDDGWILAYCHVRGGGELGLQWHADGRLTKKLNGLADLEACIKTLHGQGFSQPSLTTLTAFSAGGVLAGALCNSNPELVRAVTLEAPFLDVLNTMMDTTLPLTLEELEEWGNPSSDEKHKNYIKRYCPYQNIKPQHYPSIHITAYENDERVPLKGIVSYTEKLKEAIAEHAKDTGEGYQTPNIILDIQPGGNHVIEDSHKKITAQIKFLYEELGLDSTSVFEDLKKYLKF
Beta cell apopt: inhibitors of cytokine-induced beta cell apoptosis, primary screen, luminescence; AID 435005, 2010; INS-1E cytokine-induced death, ATP luminescence, 48 h; percent of positive-control rescue, neutral wells zero; 0.8% of 300,000 active; protection from apoptosis, % (test concentration not listed);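 active = Every replicate reaches about 75%, or at least half do and their mean reaches it too, limit read from the data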;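 note: 0% = cytokine-treated negative control wells and 100% = positive control rescue; higher means more ATP so stronger rescue from cytokine killing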
CSC inhib: cancer stem cell viability inhibitors, primary screen, luminescence; cancer stem cell-like cells viability; AID 2717, 2010; inhibition, % at 7.5 µM; 1.1% of 300,000 active; in the data active = inhibition above about 75%; tested in HMLE shEcad cells
T cruzi inh: inhibitors of intracellular T. cruzi growth, primary screen, luminescence, NIH3T3 host cells | 1.4% of 300,000 active | AID 1885, 2009 | inhibition, % (test concentration not listed) | T. cruzi beta-gal in NIH3T3, 90 h;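 active = mean inhibition across valid replicates above about 55%, limit read from the data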;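 note: signal also drops with host cell toxicity which is not excluded here; 0% = plate median of DMSO wells and 100% = zero luminescence signal; higher percent means less beta-gal luminescence so fewer parasites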
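Test system: β-gal T. cruzi (Tulahuen C4) inside NIH/3T3 cells / Quantity: 5,000 cells/well / Measured by: luminescence from GalScreen with 0.05% NP40, read after 60 min / Medium: DMEM plus 2% FBS / Measure: parasite load inhibition, % / Reagent: Tulahuen C4 trypomastigotes, 5000/well / Schedule: co-culture of at least 90 h after 3 h attachment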
NR3A LBD binder: binders of NR3A ligand-binding domain, primary screen, biophysical, differential scanning fluorimetry, uHTS. Tm shift relative to glycine control, % at 25 µM. AID 1259313, 2017. Glutamate receptor ionotropic, NMDA 3A (GRIN3A) ligand-binding domain. 2.5% of 340,000 active. NR3A LBD differential scanning fluorimetry, Tm shift; 0% = protein alone, 100% = glycine-bound protein;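 active = melting temperature shift of at least 10% of the positive control shift, at one fixed dose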
CHOP inhibitor: inhibitors of CHOP promoter induction, primary screen, cell-based, unfolded protein response, luciferase reporter | CHO-K1 CHOP-promoter luciferase, tunicamycin-induced, 15-18 h | inhibition, % at 10 µM | 3.8% of 220,000 active;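 active = compounds that reduced the stress-induced luciferase reporter signal by more than about 70% of percent inhibition, limit read from the data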;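 note: 0% = tunicamycin plus vehicle and 100% = wells without tunicamycin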
An asterisk follows results filed as active; u = inconclusive; x = no result shown.

SMILES | PREPL inhibitor | Beta cell apopt | CSC inhib | T cruzi inh | NR3A LBD binder | CHOP inhibitor
Cc1c2c(nc3ccccc13)CCC(C(C)(C)C)C2 (configuration not stated) | -13 | 14 | 8 | 57* | 0 | 72*
CNC(=O)Nc1ccc(Cl)cc1 | 0 | -4 | 0 | -13 | -2 | -7
Cc1nc(-c2ccccc2)sc1C(=O)Nc1ccc(S(N)(=O)=O)cc1 | -15 | 6 | -4 | 1 | 12* | x
Cc1ccc(S(=O)(=O)Nc2ccc(C(=O)Nc3ccncc3)cc2)cc1 | -10 | x | 62 | 32 | -25 | 15
CCc1cc2c(COC(=O)c3c(C)noc3C)cc(=O)oc2cc1O | -2 | 9 | 21 | 15 | -3 | 95*
CS(=O)(=O)c1sc(C#N)c2c1C(=O)CC(c1ccccc1)C2 (configuration not stated) | 10 | 39* | 110* | 39 | 0 | 107*
CCOc1cccc(NC(=O)C2CC(=O)N(C)C(=Nc3ccccc3)S2)c1 (configuration not stated) | -14 | 33 | -8 | -3 | -16 | 32
O=[N+]([O-])c1nn(-c2ccc3c(c2)OCCO3)n(O)c1=NC1CCCC1 | -3 | 19 | -5 | 90* | 4 | 44
COc1ccc(N2C(=NC(=O)C(C)Oc3ccccc3)SC3CS(=O)(=O)CC32)cc1 (configuration not stated) | -7 | -5 | -5 | -7 | -3 | x
CCOc1cc(NCc2ccccc2)c2ncn(C(C)C)c2c1 | 41 | -5 | x | x | 2 | x
CCSc1ccc(/C(N)=N/OC(=O)c2cccs2)cn1 | 0 | -1 | -2 | 6 | -9 | x
COc1cc(/C=C/C(=O)Nc2nnc(CC(C)C)s2)cc(OC)c1OC | -7 | -9 | -35 | 1 | 0 | 90*
O=[N+]([O-])c1ccccc1/C=N/Nc1nc(N2CCCC2)nc(N2CCCC2)n1 | 18 | -5 | -3 | 10 | -2 | 75*
CCCCNc1c(-c2ccc(SC3CCCCC3)cc2)nc2ccccn12 | 6 | u | 82* | 71* | -10 | x
O=c1c2cc(N3CCOCC3)ccc2[nH]c(=S)n1Cc1ccco1 | 22 | -10 | -5 | -18 | -4 | -58
CCN(C(=O)Cc1c(C(=O)O)n(CC)c2ccccc12)c1cccc(C(F)(F)F)c1 | 3 | 3 | -14 | -12 | 8 | x
Brc1cccc(-c2nnc(-c3ccccc3)o2)c1 | -2 | 2 | -18 | x | 2 | 75*
CC(C)C[C@H](NC(=O)C1CCN(S(=O)(=O)c2ccccc2)CC1)C(=O)NCc1ccncc1 | -1 | 3 | -7 | 20 | -1 | x
CCOc1ccc(NC(=O)CNc2cccc(S(=O)(=O)N3CCCCCC3)c2)cc1OCC | 22 | 4 | -2 | x | -7 | x
C/C(=N/NC(=O)c1ccoc1C)c1ccc(NC(=O)c2ccncc2)cc1 | 8 | 1 | -8 | -5 | -6 | -28
O=C(COc1ccccc1)N=C1SC2CS(=O)(=O)CC2N1Cc1ccccc1 (configuration not stated) | 1 | 4 | -4 | -3 | 1 | x
COc1ccc(NS(=O)(=O)c2cccc(C(=O)N/N=C/c3c(F)c(F)c(F)c(F)c3F)c2)cc1 | x | x | x | x | 12* | x
CC(OC(=O)Cn1cnc2c1c(=O)n(C)c(=O)n2C)C(=O)NC(C)c1ccc(Cl)cc1Cl (configuration not stated) | 17 | 0 | -6 | -10 | 1 | x
CSc1nc2c(c(=O)[nH]c(=O)n2C)n1CCCc1ccccc1 | 4 | 0 | -3 | 6 | 0 | x
Cc1cc(C)c(C#N)c(SCc2ccccc2)n1 | 0 | -4 | x | -1 | -1 | 22
Cc1cccc(OCCCC(=O)Nc2nc3ccccc3[nH]2)c1 | 7 | 13 | 84* | -41 | 0 | 73*
C[C@H](CO)N1C[C@H](C)[C@@H](CN(C)S(=O)(=O)c2cccs2)Oc2ccc(NC(=O)Nc3ccccc3)cc2C1=O | 16 | -1 | x | x | -6 | x
CC(N=c1ccccn1C(=O)Nc1ccc(F)cc1)c1ccco1 (configuration not stated) | -9 | -7 | -5 | 11 | 1 | 19
O=C1ON=C(c2ccc(Cl)cc2)/C1=C/c1ccc(O)cc1 | 2 | -36 | 79* | -12 | -6 | -45

Screens deposited in PubChem by several laboratories.
